Source: PubChem (Johns Hopkins Ion Channel Center)
MrgX1 PAM = allosterically activates human MrgX1 receptor signaling. Q96LB2. MrgX1-HEK293, Fluo-4 calcium flux, FDSS; hits give high values. B-score at 10 µM. actives 0.63% (n = 310,000). AID 588675;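 active = plate-corrected calcium response at least 3 library SD above typical, normal starting fluorescence, not activating the receptor alone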;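 note: compound read alongside a low EC10 to EC30 dose of BAM8-22 agonist; peak minus trough fluorescence over baseline measured at the second addition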
Target sequence (Q96LB2 whole entry, looked up): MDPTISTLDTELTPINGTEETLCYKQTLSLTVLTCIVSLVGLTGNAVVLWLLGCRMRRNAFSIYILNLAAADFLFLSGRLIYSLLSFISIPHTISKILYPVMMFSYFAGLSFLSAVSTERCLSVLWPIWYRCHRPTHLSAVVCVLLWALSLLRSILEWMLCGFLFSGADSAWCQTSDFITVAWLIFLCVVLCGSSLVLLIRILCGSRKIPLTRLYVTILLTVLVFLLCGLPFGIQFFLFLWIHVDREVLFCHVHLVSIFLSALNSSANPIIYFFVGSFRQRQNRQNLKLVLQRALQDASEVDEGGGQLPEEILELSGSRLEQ
RGS4 block = inhibitors of human RGS4 | HEK293 M3R/RGS4 inducible, Fluo-4 calcium flux; hits give high values; triggered by carbachol at its EC20 | AID 463165 | B-score at 10 µM | actives 0.45% (n = 310,000) | P49798;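 active = B-score, a plate-corrected calcium signal, over three deviations above library mean, with baseline fluorescence within five deviations of library mean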;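 note: RGS4 expression induced by doxycycline in cells with stable M3 receptor; B-score is computed from the integrated fluorescence ratio over baseline after carbachol; higher B-score means a larger calcium signal and so more RGS4 inhibition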
Target sequence (P49798 whole entry, looked up): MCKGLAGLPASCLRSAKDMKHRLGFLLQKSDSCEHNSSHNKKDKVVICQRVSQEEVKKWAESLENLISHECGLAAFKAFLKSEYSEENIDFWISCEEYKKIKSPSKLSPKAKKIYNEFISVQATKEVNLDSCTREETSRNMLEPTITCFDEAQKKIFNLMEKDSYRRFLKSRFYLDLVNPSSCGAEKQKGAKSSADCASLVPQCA
MrgX1 antagonist = antagonists of human MrgX1 receptor; Q96LB2; MRGX1-HEK293 calcium flux, Fluo-4, BAM8-22 antagonism; hits give low values; B-score at 10 µM; actives 1.3% (n = 310,000); AID 588676;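 active = calcium-response B-score plate-corrected more than 3 library SD below zero, starting fluorescence within 5 deviations, no agonist response on first addition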;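 note: peak minus trough fluorescence over baseline after final BAM8-22 challenge near maximal dose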
RGS4 pot = potentiators or activators of RGS4; HEK293 M3R/inducible RGS4, carbachol calcium flux Fluo4; hits give low values; actives 0.92% (n = 310,000); B-score at 10 µM;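 active = B-score of the integrated calcium signal more than 4 SD below the library mean, with starting fluorescence not abnormally high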;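 note: negative B-score means reduced calcium response which marks RGS4 activation or potentiation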
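Assay system: HEK293 FlpIn-TREx cells, stable M3R, doxycycline-inducible RGS4 / Probe or stimulus: carbachol, ECmax concentration / Times: overnight RGS4 induction, 30 min dye load 37 °C, 20 min compound RT / Signal: kinetic calcium fluorescence imaging with Fluo4-AM dye, 2 µM / Measure: Agonist-evoked peak-minus-minimum fluorescence over baseline, integrated ratio, B score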
MrgX1 agonist = human MrgX1 receptor agonism, primary screen; Q96LB2; MrgX1-HEK293 cells, Fluo-4 calcium fluorescence, agonist mode; hits give high values; B-score at 10 µM; actives 0.44% (n = 310,000); AID 588627;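 active = calcium response B-score plate-corrected fluorescence ratio at least 3 library SD, with starting fluorescence B-score inside 5 SD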
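Test system: Stable human MrgX1 HEK293 cell line | Schedule: Overnight plating before 1 h dye loading | Read-out basis: Baseline-normalised fluorescence change ratio, B-scored | Detection: Kinetic calcium dye fluorescence, Fluo-4 NW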
MrgX1 ant reconf = reconfirmed antagonist of human MrgX1 receptor signaling. shares compounds with MrgX1 antagonist. MrgX1-HEK293, BAM8-22 calcium flux, Fluo-4; hits give low values. remaining BAM8-22 calcium response % of control (hits give low values), % at 10 µM. actives 19% (n = 2,300);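 active = remaining agonist calcium response no higher than 100% minus 3 SD of agonist-only control wells, with starting fluorescence near control levels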;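 note: agonist BAM8-22 given at a near maximal EC90 to ECmax level; peak minus minimum fluorescence divided by baseline after agonist addition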
HEK293 Ca flux = activity in parental HEK293 cells lacking MrgX1; fluorescence ratio F(max-min)/F0 at 10 µM; AID 624111; Fluo-4 calcium fluorescence, FDSS; actives 2% (n = 4,000); shares compounds with MrgX1 antagonist;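 active = duplicate-averaged calcium fluorescence ratio at least three times the standard deviation of buffer wells, a nonspecific response in parental cells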
HEK293 Ca counter = activity in parental HEK293 cells without MrgX1. parental HEK293 calcium flux, Fluo-4 fluorescence ratio; hits give high values. actives 0.4% (n = 4,000). AID 624114. shares compounds with MrgX1 antagonist. fluorescence ratio F(max-min)/F0 at 10 µM;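 active = calcium fluorescence ratio, averaged over duplicates, at least 3 SD of the buffer-well ratio, meaning a nonspecific response in receptor-free cells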;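 note: untransfected parental HEK293 lacking MrgX1 used as counterscreen for MrgX1 allosteric activators; fluorescence change taken during the second addition on a kinetic imager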
HEK293 Ca cntr2 = MrgX1 activator counter-screen hit in parental HEK293 cells; shares compounds with MrgX1 antagonist; Fluo-4 calcium fluorescence (FDSS); hits give high values; fluorescence ratio F(max-min)/F0 at 10 µM; actives 8.7% (n = 4,000); AID 624115;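 active = calcium fluorescence ratio at least three times the spread of buffer wells, meaning a non-specific response in parental cells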
* = called active by the depositor; i = inactive; . = no result given. Sampled rows, rich in hits. Any-hit rate of the full collection: about 3.5%.

SMILES	MrgX1 PAM	RGS4 block	MrgX1 antagonist	RGS4 pot	MrgX1 agonist	MrgX1 ant reconf	HEK293 Ca flux	HEK293 Ca counter	HEK293 Ca cntr2
CCCCn1c(O)c(C(C)=NCc2cc(OC)cc(OC)c2)c(=O)[nH]c1=O	i	i	-6.8*	i	i	i	i	i	i
COC(=O)C1=CO[C@@H](C)[C@@H]2CN(CCc3c[nH]c4ccccc34)CC[C@H]12	i	i	i	i	i	.	.	.	.
COc1ccccc1CN1CCN(Cc2ccc(Cl)cc2)CC1	i	i	-5.3*	i	i	i	i	i	i
COc1cc(/C=C/c2nc3ccccc3c(=O)n2-c2ccccc2O)ccc1O	i	i	-9.3*	i	i	i	i	i	47*
COC(=O)C1=C(c2ccc(S(C)(=O)=O)cc2)C[C@@H]2CC[C@H]1N2C(=O)NCC1CC1	i	i	-9.4*	i	i	i	i	i	i
CC1=C(C(=O)OC(C)C)[C@]2(C(=O)N(CC(N)=O)c3ccccc32)C(C#N)=C(N)O1	i	i	i	i	i	.	.	.	.
CN1CCc2nc3sc(C(=O)NC4CC4)c(N)c3cc2C1	i	i	-6.6*	i	i	i	i	i	i
CCOC(=O)c1c(/N=C/C2C(=O)NC(=S)NC2=O)sc2c1CCC2	i	i	-7.5*	i	i	i	i	i	i
C=C1C(=O)O[C@H]2[C@H]1[C@H](OC(=O)CC(=O)O[C@@H]1C[C@@H](C)[C@@H]3C=CC(=O)[C@@]3(C)[C@H]3OC(=O)C(=C)[C@H]13)C[C@@H](C)[C@H]1C=CC(=O)[C@]12C	i	i	i	i	i	.	.	.	.
CC(C)CC1C(C#N)=C(N)Oc2c1c(=O)oc1ccccc21 (stereo unspecified)	i	i	-6.3*	i	i	i	i	i	i
Cc1cc(OCCN2CC2)c2ccccc2n1	i	i	i	i	i	.	.	.	.
O=C1CN=C(c2ccccc2)c2ccccc2N1	i	i	-7.3*	i	i	i	i	i	i
CCOC(=O)C1SC2(C(F)(F)F)CC1(O)c1c(C)cc(C)nc1O2 (stereo unspecified)	i	i	-7.8*	i	i	i	i	i	i
Ic1ccccc1CN[C@@H]1C2CCN(CC2)[C@@H]1C(c1ccccc1)c1ccccc1	i	.	-15*	.	i	5.6%*	i	i	i
CC(C)Nc1ccc(Nc2ccccc2)cc1	i	.	-5.1*	.	i	i	i	i	i
N/C(=N\N=C\c1ccc(O)cc1O)N[N+](=O)[O-]	i	i	i	i	i	.	.	.	.
O=C(O)C1CN2CCC1CC2 (stereo unspecified)	i	i	-8*	i	i	i	i	i	i
COc1ccccc1-n1c(-c2ccoc2)nc2ccccc2c1=O	i	i	-4.7*	i	i	i	i	i	i
CCOC(=O)c1c(-n2c(C)cc(/C=C3/C(=O)NC(=O)N(CC)C3=O)c2C)sc2c1CCCC2	i	i	i	i	i	.	.	.	.
O=[N+]([O-])c1ccc(-c2ccccc2)c([As](=O)(O)O)c1	i	i	i	i	i	.	.	.	.
CC(C)c1ccccc1NC1=NCCCS1	i	i	i	i	i	.	.	.	.
CCCCCn1c(=O)c(C(=O)Nc2cccc(C)c2)c(O)c2ccccc21	i	i	-5.2*	i	i	i	0.79*	i	i
COC(=O)C1=C(c2cc3ccccc3s2)C[C@@H]2CC[C@H]1N2C(=O)NC1CCCCC1	i	i	i	i	i	.	.	.	.
